What was measured:
N^5CAIR synthetase = N^5CAIR synthetase (Escherichia coli, UniProt P09029); experiment: Kinetic analysis, PK/LDH coupled ATPase assay; format: biochemical; conditions: for Inhibition of N^5CAIR synthetase by DMSO (non-aqueous) solutions: compound added as DMSO solution, not aqueous solution; for Mode of inhibition with respect to AIR / Mode of inhibition with respect to ATP: steady-state kinetics; for Mode of inhibition with respect to AIR: varied AIR; for Mode of inhibition with respect to ATP: varied ATP
Chain of N^5CAIR synthetase (P09029 whole entry): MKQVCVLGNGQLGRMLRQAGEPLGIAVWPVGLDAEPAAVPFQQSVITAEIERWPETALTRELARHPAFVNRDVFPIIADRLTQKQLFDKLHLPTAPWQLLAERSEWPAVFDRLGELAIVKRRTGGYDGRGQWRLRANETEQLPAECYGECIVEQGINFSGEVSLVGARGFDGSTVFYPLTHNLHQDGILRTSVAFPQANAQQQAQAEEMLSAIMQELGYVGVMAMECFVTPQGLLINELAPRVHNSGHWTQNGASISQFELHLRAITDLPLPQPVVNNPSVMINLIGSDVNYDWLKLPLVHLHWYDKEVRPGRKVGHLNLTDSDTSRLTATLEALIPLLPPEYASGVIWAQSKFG

[1] = Decomposition of compound solutions followed by TLC; format: physicochemical; conditions: aqueous solution
[2] = target: T1, human AIR carboxylase:SAICAR synthetase (Homo sapiens, UniProt P22234); experiment: Coupled assay against human bifunctional enzyme; format: biochemical; conditions: 200 μM compound, both activities assayed simultaneously
T1 sequence (P22234 1-425): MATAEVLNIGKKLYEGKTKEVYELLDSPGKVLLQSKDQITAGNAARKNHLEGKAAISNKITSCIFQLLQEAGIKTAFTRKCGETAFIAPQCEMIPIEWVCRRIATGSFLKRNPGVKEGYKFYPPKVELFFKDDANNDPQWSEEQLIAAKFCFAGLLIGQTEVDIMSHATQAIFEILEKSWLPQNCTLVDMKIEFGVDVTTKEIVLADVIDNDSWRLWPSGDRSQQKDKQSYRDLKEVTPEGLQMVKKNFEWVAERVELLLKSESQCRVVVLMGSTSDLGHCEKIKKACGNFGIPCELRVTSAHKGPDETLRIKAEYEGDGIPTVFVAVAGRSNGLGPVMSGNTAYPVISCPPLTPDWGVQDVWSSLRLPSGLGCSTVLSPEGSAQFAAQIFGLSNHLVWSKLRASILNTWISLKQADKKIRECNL
In short: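 His-tagged human bifunctional AIR carboxylase:SAICAR synthetase, expressed from a pET22b vector and purified on a cobalt affinity column, >95% pure by SDS-PAGE. The carboxylase and synthetase activities were measured together in one coupled assay, following a method previously described for the Gallus gallus bifunctional enzyme.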

Row | Compound | Inhibition of N^5CAIR synthetase by DMSO (non-aqueous) solutions (N^5CAIR synthetase) | Time to complete decomposition to ninhydrin [1] | Mode of inhibition with respect to AIR (N^5CAIR synthetase) | Mode of inhibition with respect to ATP (N^5CAIR synthetase) | Inhibition of either enzymatic activity (AIR carboxylase, SAICAR synthetase) [2]
1 | Cc1nonc1NC1(O)C(=O)c2ccccc2C1=O [Compound 1] | neither compound resulted in inhibition | approximately 30 minutes |  |  | 
2 | Cc1nc(NC2(O)C(=O)c3ccccc3C2=O)cs1 [Compound 2] | neither compound resulted in inhibition | around 45 minutes |  |  | 
3 | CCN(CC)C(=O)CN1C(=O)C(=O)c2ccccc21 [Compound 7] |  |  | non-competitive | non-competitive | no inhibition
4 | CCOC(=O)c1noc(C)c1-c1csc(CS(=O)(=O)c2ccc(Cl)cc2)n1 [Compound 13] |  |  | competitive | uncompetitive | no inhibition
5 | Cc1cc2nc3c(=O)[nH]c(=O)nc-3n(C[C@H](O)[C@H](O)[C@H](O)CO)c2cc1C [Compound 14, riboflavin] |  |  | noncompetitive | noncompetitive | no inhibition
